A selection: hits, their analogues and other compounds. The true share with any hit is near 3.5%.
Apaf1 inhib = inhibitors of human Apaf-1 apoptosome; AID 489030; inhibition, % at 20 µM; reconstituted apoptosome caspase-3 activity, DEVD-Rh110 fluorescence; O14727; 0.71% of 330,000 active; active = inhibition of at least 40% at 20 µM;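 note: plate controls were DMSO wells for no effect and DEVD-CHO caspase inhibitor wells for full effect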
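Material: biochemical Apaf-1 apoptosome reconstitution. Medium: Hepes buffer, pH 7.5. Also added: cytochrome c activation, bis-DEVD rhodamine 110 substrate. Timing: 30 min compound preincubation, 50 min activation, room temperature. Measured by: rhodamine 110 fluorescence at Ex 480/Em 540 nm.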
PAFAH1B3 FP inh = PAFAH1B3 (human) inhibition; 0.28% of 340,000 active; Q15102; AID 492972; recombinant PAFAH1B3, FP-rhodamine probe, fluorescence polarization; inhibition, % at 3.39 µM;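 active = inhibition above the screen-wide average of all tested compounds plus 3 SD, cut at about 25% in these data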;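 note: 0% = enzyme with DMSO only and 100% = wells lacking PAFAH1B3 protein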
Target sequence (Q15102 whole entry, looked up): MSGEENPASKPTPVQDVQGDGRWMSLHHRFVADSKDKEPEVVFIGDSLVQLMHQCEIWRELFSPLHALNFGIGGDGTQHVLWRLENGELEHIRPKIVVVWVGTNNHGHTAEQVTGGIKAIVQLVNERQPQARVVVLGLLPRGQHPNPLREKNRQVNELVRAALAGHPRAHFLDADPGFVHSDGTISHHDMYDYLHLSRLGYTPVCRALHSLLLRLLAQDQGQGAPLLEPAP
PREPL inhibitor = inhibits the human prolyl oligopeptidase-like enzyme; Q4J6C6; recombinant PREPL, fluorescence polarization activity-based probe; inhibition, % at 5.96 µM; 0.68% of 320,000 active; in the data active = inhibition above about 43%;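 note: 0% = enzyme with DMSO and 100% = wells lacking enzyme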
PAFAH1B2 FP inh = blocks human PAF acetylhydrolase 1b catalytic subunit 2 | P68402 | recombinant PAFAH1B2, FP-rhodamine activity probe, fluorescence polarization | inhibition, % at 3.39 µM | 1.2% of 340,000 active;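 active = inhibition above the mean of all tested compounds plus 3 SD, cut at about 24% in these data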;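 note: 0% = enzyme with DMSO and 100% = wells lacking PAFAH1B2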
Target sequence (P68402 whole entry, looked up): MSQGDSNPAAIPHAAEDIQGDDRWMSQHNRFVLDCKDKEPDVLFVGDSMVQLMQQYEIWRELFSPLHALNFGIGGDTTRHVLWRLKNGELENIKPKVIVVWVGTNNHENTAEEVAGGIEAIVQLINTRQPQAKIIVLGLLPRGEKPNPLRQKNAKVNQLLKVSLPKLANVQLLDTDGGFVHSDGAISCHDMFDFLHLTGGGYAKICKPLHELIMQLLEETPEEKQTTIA
pPAFAH inh = pPAFAH (human) enzyme inhibition; recombinant pPAFAH, FP-rhodamine probe fluorescence polarization; inhibition, % at 3.39 µM; 1.5% of 330,000 active;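 active = inhibition above the mean inhibition across the screen plus 3 SD, cut at about 25% in these data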;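 note: inhibitors block binding of the rhodamine activity-based probe so polarization drops; 0% = enzyme with DMSO and 100% = wells lacking pPAFAH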
PAFAH2 inh = inhibitors of human PAFAH2. AID 492956. Q99487. 0.99% of 340,000 active. inhibition, % at 3.39 µM. recombinant PAFAH2, FP-rhodamine activity probe, fluorescence polarization;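 active = inhibition above the mean over all tested compounds plus 3 SD, cut at about 30% in these data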;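 note: inhibitors block probe labeling of enzyme so polarization drops; 0% = enzyme with DMSO and 100% = wells lacking PAFAH2 protein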
Numbers without * were called inactive; x = no result given.

SMILES | Apaf1 inhib | PAFAH1B3 FP inh | PREPL inhibitor | PAFAH1B2 FP inh | pPAFAH inh | PAFAH2 inh
CC(=O)C[C@@H](O)CC(=O)[C@@H]1OC(=O)CCCCC/C=C/Cc2ccccc21 | 17 | 8 | 15 | 8 | -3 | -1
CN(C)c1ccc(N/C=C/C(=O)c2ccco2)cc1 | 5 | -3 | 29 | 2 | 28* | 1
CC1CC(NC(=O)CC#N)CC(C)(C)C1 (centres undefined) | -12 | -6 | 1 | 4 | 2 | -1
NC(=O)c1oc2ccccc2c1NC(=O)c1ccc([N+](=O)[O-])o1 | 6 | 1 | 12 | -1 | 7 | 17
CCOC(=O)c1oc2cc(O)ccc2c(=O)c1-c1ccccc1OC | 5 | 4 | 14 | -2 | 1 | 2
CS(=O)c1nc(-c2ccc(Br)cc2)cc(-c2ccccc2)c1C#N (centres undefined) | 55* | -8 | -1 | -5 | 4 | -12
O=C(c1ccc(CS(=O)(=O)Cc2ccc(Cl)cc2)o1)N1CCCC1 | -8 | 6 | 10 | 1 | 26* | 8
COCc1ccc([C@@H]2C[C@H]3CN(Cc4cccc(Cl)c4)C(=O)[C@]34CCCN24)o1 | -1 | 8 | 8 | 6 | 3 | 1
Nc1ccc(C(=O)N/N=C/c2cn(Cc3ccccc3F)c3ccccc23)cc1 | 16 | 8 | x | 9 | x | -1
O=C(NNS(=O)(=O)c1cccc(Cl)c1)c1cc(-c2ccc(F)cc2)nc2ccccc12 | 3 | -6 | -19 | 40* | 2 | -4
COc1ccc(NS(=O)(=O)c2ccc(C(=O)NCC3(N4CCOCC4)CCCCC3)cc2)cc1 | 10 | 2 | 6 | 9 | 31* | 4
Cc1cc(C)c2c(c1)CC(C)(C)CC2=O | x | 2 | x | 4 | x | -4
CCOc1ccccc1CN1CCN(Cc2ccc3cccc(OC)c3n2)CC1CCO (centres undefined) | 13 | 3 | x | 2 | x | 3
Cc1ccc(C(=O)O)cc1NC(=O)CSc1nnc(-c2ccccc2F)n1C1CCCCC1 | -11 | 9 | -6 | 26* | 3 | 6
O=c1[nH]c(CCl)nc2cc(-c3ccc(F)cc3)sc12 | 16 | 3 | -13 | 29* | 12 | 0
CN(CC(=O)Nc1ccccc1Cl)C(=O)c1cccc(S(=O)(=O)N2CCN(c3ccccc3)CC2)c1 | x | 2 | x | 6 | x | 1
CCc1ccc(C(=O)/C=C/c2ccc([N+](=O)[O-])o2)cc1 | 15 | 0 | 12 | 1 | 27* | 1
CCOc1cc(/C=N/N=C2/NC(=O)C(CC(=O)O)S2)ccc1OCc1ccccc1Cl (centres undefined) | 11 | -3 | 32 | 6 | 26* | 4
O=C(COc1coc(CN2CCc3ccccc32)cc1=O)NCCc1ccccc1 | 9 | 5 | 18 | 28* | 4 | 1
Cc1ccc(Cn2c(C(C)Nc3nc(-c4ccc(Cl)c([N+](=O)[O-])c4)cs3)nc3cc(C(F)(F)F)ccc32)cc1 (centres undefined) | 15 | -11 | 14 | -2 | -4 | 1
COC(=O)c1sccc1NC(=O)CC1C(=O)NCCN1C(=O)Nc1ccc(OCc2ccccc2)cc1 (centres undefined) | 4 | 4 | 14 | 61* | 5 | 1
Cc1ccc(S(=O)(=O)Nc2ccc(C(=O)Nc3cc(C)on3)cc2)cc1 | 4 | 0 | 2 | 6 | 23 | -12
CC(C)NC(=O)CC1C(=O)NCCN1CC(c1ccccc1)c1ccccc1 (centres undefined) | 6 | 8 | 14 | -1 | 29* | -2
Cc1cc(Br)ccc1OCCCCN1CCCCC1 | 1 | 0 | 25 | 2 | 6 | 3
Cc1nn(-c2ccccc2)c(C)c1C(=O)NCc1ccc(S(N)(=O)=O)cc1 | -8 | -3 | -4 | -3 | 5 | 7
SMILES | Apaf1 inhib | PAFAH1B3 FP inh | PREPL inhibitor | PAFAH1B2 FP inh | pPAFAH inh | PAFAH2 inh
Cc1cccc[n+]1CC(=O)Nc1cccc([N+](=O)[O-])c1 | -19 | 2 | -9 | 1 | 4 | 1
O=C(O)CCN1C(=O)/C(=C\c2ccc(OCc3ccccc3)c(OCc3ccccc3)c2)SC1=S | -56 | 4 | 27 | -1 | 9 | -4
NC1=NC(=O)/C(=C/c2cn(CCC(=O)O)nc2-c2ccc(F)cc2)S1 | 3 | 8 | -3 | 48* | 0 | 4
O=C(NCc1ccco1)C1CCCN(c2ncnc3c2nc2n3CCCCC2)C1 (centres undefined) | -2 | 3 | -1 | -4 | -2 | -3
CCn1c(SCC(N)=O)nc2c(c1=O)C1(CCCC1)Cc1ccccc1-2 | 12 | -2 | 6 | 31* | 5 | 7
Cc1ccc(NC(=S)N(CCCN2CCOCC2)Cc2cccnc2)cc1C | -7 | 2 | 6 | -1 | 10 | -8
CCOC(=O)/C(N=Nc1sc(C(=O)OCC)c(C)c1C(=O)OCC)=C(\C)O | 2 | x | 3 | x | 2 | x
COc1cc(/C=N/n2cnnc2)ccc1OCCSc1ccc(C)cc1 | 16 | 1 | 8 | 24* | 11 | 0
CNC(=O)C(=O)Nc1nc(C23CC4CC(CC(C4)C2)C3)cs1 | 4 | 10 | 1 | 26* | -5 | 5
O=C(CCSCc1ccccc1Cl)N1CCN(c2cccc(Cl)c2)CC1 | 31 | 4 | -12 | 0 | 4 | -5
O=C(c1ccc(COc2ccc(Br)cc2)o1)N1N=C(C(F)F)CC1(O)C(F)F (centres undefined) | 20 | -2 | 2 | 29* | 10 | -2
CCCc1cc(C(=O)Cc2ccccn2)c(O)cc1O | 5 | 2 | 0 | 4 | 6 | -1
COc1ccc(C(NC(=O)CN2C(=O)NC3(CCc4ccccc43)C2=O)c2ccc(OC)cc2)cc1 (centres undefined) | 0 | 5 | x | 5 | x | 1
COC(=O)CNC(=O)COC(=O)/C=C/c1ccccc1[N+](=O)[O-] | -4 | 17 | -1 | 6 | 5 | 5
Cc1cc(Oc2ncccc2[N+](=O)[O-])c2cc(Cl)ccc2n1 | 5 | 2 | 15 | -1 | 26* | -1
CCOc1ccc(CCNC(=O)COC(=O)C2CC2)cc1OCC | 2 | 4 | -3 | -3 | 2 | 1

Source: PubChem BioAssay (several laboratories)
